Data: ChEMBL document CHEMBL4152256, “Structure-activity relationship of new antimalarial 1-aryl-3-susbtituted propanol derivatives: Synthesis, preliminary toxicity profiling, parasite life cycle stage studies, target exploration, and targeted delivery” (Eur J Med Chem, 2018)

What was measured:
Plasmodium falciparum [1] = assay: Antiplasmodial activity against multidrug-resistant Plasmodium falciparum FCR-3 by [3H]-hypoxanthine incorporation assay; type: functional, organism-based, FCR-3/Gambia
Summary of the method: (§1)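 Blood-stage P. falciparum 3D7 and FCR-3 were tested by a modified [3H]-hypoxanthine incorporation assay. Chloroquine was the reference in all runs.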

Plasmodium falciparum [2] = assay: Antiplasmodial activity against chloroquine-sensitive Plasmodium falciparum 3D7 by [3H]-hypoxanthine incorporation assay; type: functional, organism-based; summary of the method: as §1
[3] = Cytotoxicity against human HepG2A16 cells by MTT assay; type: cell-based
Summary of the method: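 MTT viability assay on HepG2-A16 cells, giving CC50 values.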

[4] = Selectivity index, ratio of CC50 for human HepG2A16 cells by MTT assay to IC50 for multidrug-resistant Plasmodium falciparum FCR-3; type: toxicity; conditions: for selectivity ratio: HepG2A16 cells, read-out: Ratio CC50/IC50
Summary of the method: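 HepG2-A16 human hepatoma cells were tested by MTT viability assay to give CC50. Blood-stage activity was measured against the multidrug-resistant P. falciparum FCR-3 strain by [3H]-hypoxanthine incorporation to give IC50. SI = CC50 HepG2 / FCR-3 IC50.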

[5] = Genotoxicity in Salmonella typhimurium TA1535 harboring pSK1002 assessed as survival at 0.125 mg/ml in absence of Sprague-Dawley rat liver S9 fraction after by SOS/umu assay relative to control; type: toxicity, organism-based; conditions: salmonella enterica subsp. enterica serovar typhimurium, read-out: Survival
[6] = Genotoxicity in Salmonella typhimurium TA1535 harboring pSK1002 assessed as umu gene induction at 0.125 mg/ml in absence of Sprague-Dawley rat liver S9 fraction after by SOS/umu assay relative to control; type: toxicity, organism-based; conditions: salmonella enterica subsp. enterica serovar typhimurium, read-out: FC
[7] = Genotoxicity in Salmonella typhimurium TA1535 harboring pSK1002 assessed as survival at 0.125 mg/ml in presence of Sprague-Dawley rat liver S9 fraction after by SOS/umu assay relative to control; type: toxicity, organism-based; conditions: salmonella enterica subsp. enterica serovar typhimurium, read-out: Survival
[8] = Genotoxicity in Salmonella typhimurium TA1535 harboring pSK1002 assessed as umu gene induction at 0.125 mg/ml in presence of Sprague-Dawley rat liver S9 fraction after by SOS/umu assay relative to control; type: toxicity, organism-based; conditions: salmonella enterica subsp. enterica serovar typhimurium, read-out: FC
[9] = Genotoxicity in Salmonella typhimurium TA1535 harboring pSK1002 assessed as survival at 0.063 mg/ml in absence of Sprague-Dawley rat liver S9 fraction after by SOS/umu assay relative to control; type: toxicity, organism-based; conditions: salmonella enterica subsp. enterica serovar typhimurium, read-out: Survival
[10] = Genotoxicity in Salmonella typhimurium TA1535 harboring pSK1002 assessed as umu gene induction at 0.063 mg/ml in absence of Sprague-Dawley rat liver S9 fraction after by SOS/umu assay relative to control; type: toxicity, organism-based; conditions: salmonella enterica subsp. enterica serovar typhimurium, read-out: FC
[11] = Genotoxicity in Salmonella typhimurium TA1535 harboring pSK1002 assessed as survival at 0.063 mg/ml in presence of Sprague-Dawley rat liver S9 fraction after by SOS/umu assay relative to control; type: toxicity, organism-based; conditions: salmonella enterica subsp. enterica serovar typhimurium, read-out: Survival
[12] = Genotoxicity in Salmonella typhimurium TA1535 harboring pSK1002 assessed as umu gene induction at 0.063 mg/ml in presence of Sprague-Dawley rat liver S9 fraction after by SOS/umu assay relative to control; type: toxicity, organism-based; conditions: salmonella enterica subsp. enterica serovar typhimurium, read-out: FC
[13] = Genotoxicity in Salmonella typhimurium TA1535 harboring pSK1002 assessed as umu gene induction at 0.031 mg/ml in absence of Sprague-Dawley rat liver S9 fraction after by SOS/umu assay relative to control; type: toxicity, organism-based; conditions: salmonella enterica subsp. enterica serovar typhimurium, read-out: FC
[14] = Genotoxicity in Salmonella typhimurium TA1535 harboring pSK1002 assessed as survival at 0.031 mg/ml in presence of Sprague-Dawley rat liver S9 fraction after by SOS/umu assay relative to control; type: toxicity, organism-based; conditions: salmonella enterica subsp. enterica serovar typhimurium, read-out: Survival
[15] = Genotoxicity in Salmonella typhimurium TA1535 harboring pSK1002 assessed as umu gene induction at 0.031 mg/ml in presence of Sprague-Dawley rat liver S9 fraction after by SOS/umu assay relative to control; type: toxicity, organism-based; conditions: salmonella enterica subsp. enterica serovar typhimurium, read-out: FC
[16] = Genotoxicity in Salmonella typhimurium TA1535 harboring pSK1002 assessed as umu gene induction at 0.016 mg/ml in absence of Sprague-Dawley rat liver S9 fraction after by SOS/umu assay relative to control; type: toxicity, organism-based; conditions: salmonella enterica subsp. enterica serovar typhimurium, read-out: FC
[17] = Genotoxicity in Salmonella typhimurium TA1535 harboring pSK1002 assessed as umu gene induction at 0.016 mg/ml in presence of Sprague-Dawley rat liver S9 fraction after by SOS/umu assay relative to control; type: toxicity, organism-based; conditions: salmonella enterica subsp. enterica serovar typhimurium, read-out: FC
[18] = Genotoxicity in Salmonella typhimurium TA1535 harboring pSK1002 assessed as survival at 0.008 mg/ml in absence of Sprague-Dawley rat liver S9 fraction after by SOS/umu assay relative to control; type: toxicity, organism-based; conditions: salmonella enterica subsp. enterica serovar typhimurium, read-out: Survival
[19] = Genotoxicity in Salmonella typhimurium TA1535 harboring pSK1002 assessed as umu gene induction at 0.008 mg/ml in absence of Sprague-Dawley rat liver S9 fraction after by SOS/umu assay relative to control; type: toxicity, organism-based; conditions: salmonella enterica subsp. enterica serovar typhimurium, read-out: FC
[20] = Genotoxicity in Salmonella typhimurium TA1535 harboring pSK1002 assessed as survival at 0.008 mg/ml in presence of Sprague-Dawley rat liver S9 fraction after by SOS/umu assay relative to control; type: toxicity, organism-based; conditions: salmonella enterica subsp. enterica serovar typhimurium, read-out: Survival
[21] = Genotoxicity in Salmonella typhimurium TA1535 harboring pSK1002 assessed as umu gene induction at 0.008 mg/ml in presence of Sprague-Dawley rat liver S9 fraction after by SOS/umu assay relative to control; type: toxicity, organism-based; conditions: salmonella enterica subsp. enterica serovar typhimurium, read-out: FC
[22] = Genotoxicity in Salmonella typhimurium TA1535 harboring pSK1002 assessed as survival at 0.004 mg/ml in absence of Sprague-Dawley rat liver S9 fraction after by SOS/umu assay relative to control; type: toxicity, organism-based; conditions: salmonella enterica subsp. enterica serovar typhimurium, read-out: Survival
[23] = Genotoxicity in Salmonella typhimurium TA1535 harboring pSK1002 assessed as umu gene induction at 0.004 mg/ml in absence of Sprague-Dawley rat liver S9 fraction after by SOS/umu assay relative to control; type: toxicity, organism-based; conditions: salmonella enterica subsp. enterica serovar typhimurium, read-out: FC
[24] = Genotoxicity in Salmonella typhimurium TA1535 harboring pSK1002 assessed as survival at 0.002 mg/ml in absence of Sprague-Dawley rat liver S9 fraction after by SOS/umu assay relative to control; type: toxicity, organism-based; conditions: salmonella enterica subsp. enterica serovar typhimurium, read-out: Survival
[25] = Genotoxicity in Salmonella typhimurium TA1535 harboring pSK1002 assessed as umu gene induction at 0.002 mg/ml in absence of Sprague-Dawley rat liver S9 fraction after by SOS/umu assay relative to control; type: toxicity, organism-based; conditions: salmonella enterica subsp. enterica serovar typhimurium, read-out: FC
[26] = Genotoxicity in Salmonella typhimurium TA1535 harboring pSK1002 assessed as umu gene induction at 0.002 mg/ml in presence of Sprague-Dawley rat liver S9 fraction after by SOS/umu assay relative to control; type: toxicity, organism-based; conditions: salmonella enterica subsp. enterica serovar typhimurium, read-out: FC
[27] = Genotoxicity in Salmonella typhimurium TA1535 harboring pSK1002 assessed as umu gene induction at 0.001 mg/ml in absence of Sprague-Dawley rat liver S9 fraction after by SOS/umu assay relative to control; type: toxicity, organism-based; conditions: salmonella enterica subsp. enterica serovar typhimurium, read-out: FC
[28] = Genotoxicity in Salmonella typhimurium TA1535 harboring pSK1002 assessed as survival at 0.001 mg/ml in presence of Sprague-Dawley rat liver S9 fraction after by SOS/umu assay relative to control; type: toxicity, organism-based; conditions: salmonella enterica subsp. enterica serovar typhimurium, read-out: Survival
[29] = Genotoxicity in Salmonella typhimurium TA1535 harboring pSK1002 assessed as umu gene induction at 0.001 mg/ml in presence of Sprague-Dawley rat liver S9 fraction after by SOS/umu assay relative to control; type: toxicity, organism-based; conditions: salmonella enterica subsp. enterica serovar typhimurium, read-out: FC
[30] = Plasmodium falciparum, FCR-3/Gambia, 3 h

| SMILES | viability at 0.125 mg/ml [5] [%] | fold induction at 0.125 mg/ml [6] | viability at 0.125 mg/ml [7] [%] | fold induction at 0.125 mg/ml [8] | viability at 0.063 mg/ml [9] [%] | fold induction at 0.063 mg/ml [10] | viability at 0.063 mg/ml [11] [%] | fold induction at 0.063 mg/ml [12] | fold induction at 0.031 mg/ml [13] | viability at 0.031 mg/ml [14] [%] | fold induction at 0.031 mg/ml [15] | fold induction at 0.016 mg/ml [16] | fold induction at 0.016 mg/ml [17] | viability at 0.008 mg/ml [18] [%] | fold induction at 0.008 mg/ml [19] | viability at 0.008 mg/ml [20] [%] | fold induction at 0.008 mg/ml [21] | viability at 0.004 mg/ml [22] [%] | fold induction at 0.004 mg/ml [23] | viability at 0.002 mg/ml [24] [%] | other results |
| --- | --- | --- | --- | --- | --- | --- | --- | --- | --- | --- | --- | --- | --- | --- | --- | --- | --- | --- | --- | --- | --- |
| OC(CCN1CCN(C(c2ccccc2)c2ccccc2)CC1)c1ccc(F)c(F)c1 (stereo unspecified) | 24.1 | 1.4 | 117 | 0.7 | 28 | 4 | 112 | 0.8 | 1.9 | 103 | 0.8 | 2 | 0.8 | 105 | 1.2 | 101 | 0.8 | 102 | 1 | 104 | IC50 (Plasmodium falciparum [1]; [30]): 370 nM; IC50 (Plasmodium falciparum [2]; Plasmodium falciparum, 3D7): 0.38 µM; CC50 ([3]; HepG2A16 cells): 54.3 µM; selectivity ratio [4]: 147; fold induction at 0.002 mg/ml [25]: 0.9; fold induction at 0.002 mg/ml [26]: 0.8; fold induction at 0.001 mg/ml [27]: 0.6; viability at 0.001 mg/ml [28]: 98.5%; fold induction at 0.001 mg/ml [29]: 0.6 |
| N#Cc1ccc(C(O)CCN2CC=C(c3ccc(F)cc3)CC2)cc1 (stereo unspecified) | 87.9 | 1.1 | 108 | 1 | 82.3 | 1.2 | 101 | 1.1 | 1.2 | 130 | 0.8 | 1.1 | 0.9 | 89.4 | 1.1 | 108 | 1 | 94.7 | 0.9 | 103 | IC50 (Plasmodium falciparum [1]; [30]): 1330 nM; IC50 (Plasmodium falciparum [2]; Plasmodium falciparum, 3D7): 8.48 µM; CC50 ([3]; HepG2A16 cells): 82.4 µM; selectivity ratio [4]: 62; fold induction at 0.002 mg/ml [25]: 0.9; fold induction at 0.002 mg/ml [26]: 1.1; fold induction at 0.001 mg/ml [27]: 0.9; viability at 0.001 mg/ml [28]: 104%; fold induction at 0.001 mg/ml [29]: 1.1 |
| COc1ccccc1N1CCN(CCC(O)c2ccc(F)cc2)CC1 (stereo in doubt; 66) | 107 | 0.9 | 89.8 | 1 | 108 | 0.9 | 100 | 0.9 | 1 | 99.2 | 0.9 | 1 | 1.1 | 114 | 1 | 88.2 | 1 | 108 | 1.1 | 114 | IC50 (Plasmodium falciparum [1]): 190 nM; IC50 (Plasmodium falciparum [2]): 7.31 µM; CC50 [3]: 19.5 µM; Ratio CC50/IC50 [4]: 103; fold induction at 0.002 mg/ml [25]: 1; fold induction at 0.002 mg/ml [26]: 1.2; fold induction at 0.001 mg/ml [27]: 1.1; viability at 0.001 mg/ml [28]: 91.6%; fold induction at 0.001 mg/ml [29]: 1.3 |
| COc1ccccc1C1=CCN(CCC(O)c2ccc(F)c3ccccc23)CC1 (stereo unspecified) | 114 | 0.4 | 79.1 | 0.7 | 90.7 | 0.5 | 76 | 0.6 | 1.3 | 124 | 0.5 | 1.2 | 0.8 | 76.4 | 0.8 | 96.9 | 0.7 | 76.7 | 0.9 | 86.6 | IC50 (Plasmodium falciparum [1]; [30]): 1300 nM; IC50 (Plasmodium falciparum [2]; Plasmodium falciparum, 3D7): 0.1 µM; CC50 ([3]; HepG2A16 cells): 17.7 µM; selectivity ratio [4]: 14; fold induction at 0.002 mg/ml [25]: 0.9; fold induction at 0.002 mg/ml [26]: 0.9; fold induction at 0.001 mg/ml [27]: 0.9; viability at 0.001 mg/ml [28]: 106%; fold induction at 0.001 mg/ml [29]: 0.8 |
